The term Kd denotes the constant that tells how readily two partners part at equilibrium.

The values that follow come from ChEMBL document CHEMBL4334471, “Discovery of 1,8-disubstituted-[1,2,3]triazolo[4,5-c]quinoline derivatives as a new class of Hippo signaling pathway inhibitors” (Bioorg Med Chem Lett, 2019).

A value given as a limit tells only on which side of the number the result lay.

For experiment [1], the target named is AP2-associated protein kinase 1 (Homo sapiens) (UniProt Q2M2I8). In words: Inhibition of human AAK1 assessed as residual activity at 10 uM using peptide as substrate incubated for 120 mins in presence of [gamma-33ATP] by scintillation counting based radiometry assay relative to control.
Experiment [2] is filed under the species Mus musculus. The experiment is described as follows: Inhibition of mouse Arg M982V/A562 mutant (27 to end residues) assessed as residual activity at 10 uM using EAIYAAPFAKKK as substrate incubated for 40 mins in presence of [gamma-33ATP] by scintillation counting based radiometry assay relative to control.
Experiment [3] addresses CDK2/Cyclin A1 (Homo sapiens) (UniProt P24941+P78396). In words: Inhibition of recombinant full length human CDK2/CyclinA assessed as residual activity at 10 uM using Histone H1 as substrate incubated for 40 mins in presence of [gamma-33ATP] by scintillation counting based radiometry assay relative to control. The experiment is classed as protein-complex assay.
Experiment [4] concerns the target Cyclin-dependent kinase 2/cyclin E1 (Homo sapiens) (UniProt P24864+P24941). The experiment is described as follows: Inhibition of recombinant full length human CDK2/CyclinE assessed as residual activity at 10 uM using Histone H1 as substrate incubated for 40 mins in presence of [gamma-33ATP] by scintillation counting based radiometry assay relative to control. The experiment is classed as protein-complex assay.

The test system of experiment [5] is Epidermal growth factor receptor (Homo sapiens), P00533 [L858R]. In words: Inhibition of recombinant human EGFR L858R mutant (696 to end residues) assessed as residual activity at 10 uM using poly(Glu, Tyr) 4:1 as substrate at 40 mins in presence of [gamma-33ATP] by scintillation counting based radiometry assay relative to control.
Experiment [6] addresses Ephrin type-A receptor 4 (Homo sapiens) (UniProt P54764). In words: Inhibition of recombinant human EphA4 (601 to 892 residues) assessed as residual activity at 10 uM using poly(Glu, Tyr) 4:1 as substrate at 40 mins in presence of [gamma-33ATP] by scintillation counting based radiometry assay relative to control.
Experiment [7] deals with Focal adhesion kinase 1 (Homo sapiens) (UniProt Q05397). The experiment is described as follows: Inhibition of recombinant human FAK (411 to 686 residues) assessed as residual activity at 10 uM using EEEEYEEEEEEYYIIEEEEEEYEEEEEEYYEEEEEEKKKK as substrate at 40 mins in presence of [gamma-33ATP] by scintillation counting based radiometry assay relative to control.
Experiment [8] has as its system Serine/threonine-protein kinase Nek4 (Homo sapiens), P51957 [P225A]. In words: Inhibition of recombinant full-length human NEK4 P225A mutant assessed as residual activity at 10 uM using myelin basic protein as substrate measured after 40 mins in presence of [gamma33P]ATP by scintillation counting based radiometry assay relative to control.
Experiment [9] deals with Serine/threonine-protein kinase NIM1 (Homo sapiens) (UniProt Q8IY84). In words: Inhibition of recombinant full length human NIM1 assessed as residual activity at 10 uM using KKKVSRSGLYRSPSMPENLNRPR as substrate measured after 40 mins in presence of [gamma33P]ATP by scintillation counting based radiometry assay relative to control.
Experiment [10] addresses Serine/threonine-protein kinase PAK 4 (Homo sapiens) (UniProt O96013). In words: Inhibition of recombinant human PAK4 (295 to end residues) assessed as residual activity at 10 uM using myelin basic protein as substrate measured after 40 mins in presence of [gamma33P]ATP by scintillation counting based radiometry assay relative to control.
The target of experiment [11] is Proto-oncogene tyrosine-protein kinase receptor Ret (Homo sapiens) (UniProt P07949). In words: Inhibition of recombinant human Ret (658 to end residues) assessed as residual activity at 10 uM using KKKSPGEYVNIEFG as substrate incubated for 40 mins in presence of [gamma33P]ATP by scintillation counting based radiometry assay relative to control.
Experiment [12] deals with SRSF protein kinase 1 (Homo sapiens) (UniProt Q96SB4). The experiment is described as follows: Inhibition of recombinant human SRPK1 (2 to end residues) assessed as residual activity at 10 uM using RSRSRSRSRSRSRSR as substrate incubated for 40 mins in presence of [gamma33P]ATP by scintillation counting based radiometry assay relative to control.
Experiment [13] has as its target Serine/threonine-protein kinase 33 (Homo sapiens) (UniProt Q9BYT3). The experiment is described as follows: Inhibition of recombinant full-length human STK33 assessed as residual activity at 10 uM using myelin basic protein as substrate incubated for 40 mins in presence of [gamma33P]ATP by scintillation counting based radiometry assay relative to control.
For experiment [14], the target named is TGF-beta receptor type-2 (Homo sapiens) (UniProt P37173). In words: Inhibition of recombinant human TGFBR2 (188 to end residues) assessed as residual activity at 10 uM using myelin basic protein as substrate incubated for 120 mins in presence of [gamma33P]ATP by scintillation counting based radiometry assay relative to control.
In experiment [15] the target is TRAF2 and NCK-interacting protein kinase (Homo sapiens) (UniProt Q9UKE5). In words: Inhibition of human TNIK (1 to 367 residues) assessed as residual activity at 10 uM using RLGRDKYKTLRQIRQ as substrate incubated for 40 mins in presence of [gamma33P]ATP by scintillation counting based radiometry assay relative to control.
The target in experiment [16] is High affinity nerve growth factor receptor (Homo sapiens) (UniProt P04629). In words: Inhibition of recombinant human TRKA (440 to end residues) assessed as residual activity at 10 uM using KKKSPGEYVNIEF as substrate incubated for 40 mins in presence of [gamma33P]ATP by scintillation counting based radiometry assay relative to control.
Experiment [17] has as its target Testis-specific serine/threonine-protein kinase 1 (Homo sapiens) (UniProt Q9BXA7). In words: Inhibition of recombinant full-length human TSSK1 assessed as residual activity at 10 uM using KKKVSRSGLYRSPSMPENLNRPR as substrate incubated for 40 mins in presence of [gamma33P]ATP by scintillation counting based radiometry assay relative to control.
The target of experiment [18] is Serine-protein kinase ATM (Homo sapiens) (UniProt Q13315). The experiment is described as follows: Inhibition of recombinant full-length human ATM assessed as residual activity at 10 uM using GST-cMyc-p53 as substrate measured after 40 mins by ELISA relative to control.
The species named for experiment [19] is Mus musculus. In words: Inhibition of recombinant full-length mouse PI3K p110/p85 E542K mutant assessed as residual activity at 10 uM using phosphatidylinositol-4, 5-bisphosphate as substrate incubated for 40 mins in presence of [gamma33P]ATP by scintillation counting based radiometry assay relative to control.
For experiment [20], the target named is Serine/threonine-protein kinase LATS2 (Homo sapiens, UniProt Q9NRM7). In words: Binding affinity to wild-type human partial length LATS2 (Q641 to V1088 residues) expressed in mammalian expression system assessed as dissociation constant by Kinomescan method. The method in brief: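 KINOMEscan competition binding assay. Kinase bound at each concentration of test compound was quantified by qPCR and plotted against log10 compound concentration to derive Kd.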

Experiment [21] has as its target Dual specificity mitogen-activated protein kinase kinase 4 (Mus musculus) (UniProt P47809). The experiment is described as follows: Inhibition of recombinant mouse MKK4 (34 to end residues) assessed as residual activity at 10 uM using poly(Glu, Tyr) 4:1 as substrate incubated for 40 mins in presence of [gamma-33ATP] by scintillation counting based radiometry assay relative to control.

SRSF protein kinase 1 (Homo sapiens), sequence (Q96SB4 whole entry): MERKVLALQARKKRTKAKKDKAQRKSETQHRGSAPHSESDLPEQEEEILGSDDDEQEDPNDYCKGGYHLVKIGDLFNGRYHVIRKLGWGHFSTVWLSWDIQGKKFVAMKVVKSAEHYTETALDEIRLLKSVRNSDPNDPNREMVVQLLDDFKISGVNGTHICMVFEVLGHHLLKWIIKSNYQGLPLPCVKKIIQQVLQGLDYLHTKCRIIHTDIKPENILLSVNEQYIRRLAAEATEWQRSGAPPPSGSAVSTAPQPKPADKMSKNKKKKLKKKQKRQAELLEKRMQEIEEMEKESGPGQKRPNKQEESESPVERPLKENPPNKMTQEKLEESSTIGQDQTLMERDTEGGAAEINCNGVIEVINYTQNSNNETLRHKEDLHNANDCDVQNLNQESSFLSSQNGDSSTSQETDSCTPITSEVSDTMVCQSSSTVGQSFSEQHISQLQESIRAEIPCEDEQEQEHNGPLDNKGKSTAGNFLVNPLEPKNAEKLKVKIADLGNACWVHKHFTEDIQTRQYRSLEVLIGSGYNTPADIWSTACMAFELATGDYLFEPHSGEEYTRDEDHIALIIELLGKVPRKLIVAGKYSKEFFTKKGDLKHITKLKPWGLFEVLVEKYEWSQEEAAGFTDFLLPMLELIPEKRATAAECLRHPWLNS
Focal adhesion kinase 1 (Homo sapiens), sequence (Q05397 2-1052 limits assumed): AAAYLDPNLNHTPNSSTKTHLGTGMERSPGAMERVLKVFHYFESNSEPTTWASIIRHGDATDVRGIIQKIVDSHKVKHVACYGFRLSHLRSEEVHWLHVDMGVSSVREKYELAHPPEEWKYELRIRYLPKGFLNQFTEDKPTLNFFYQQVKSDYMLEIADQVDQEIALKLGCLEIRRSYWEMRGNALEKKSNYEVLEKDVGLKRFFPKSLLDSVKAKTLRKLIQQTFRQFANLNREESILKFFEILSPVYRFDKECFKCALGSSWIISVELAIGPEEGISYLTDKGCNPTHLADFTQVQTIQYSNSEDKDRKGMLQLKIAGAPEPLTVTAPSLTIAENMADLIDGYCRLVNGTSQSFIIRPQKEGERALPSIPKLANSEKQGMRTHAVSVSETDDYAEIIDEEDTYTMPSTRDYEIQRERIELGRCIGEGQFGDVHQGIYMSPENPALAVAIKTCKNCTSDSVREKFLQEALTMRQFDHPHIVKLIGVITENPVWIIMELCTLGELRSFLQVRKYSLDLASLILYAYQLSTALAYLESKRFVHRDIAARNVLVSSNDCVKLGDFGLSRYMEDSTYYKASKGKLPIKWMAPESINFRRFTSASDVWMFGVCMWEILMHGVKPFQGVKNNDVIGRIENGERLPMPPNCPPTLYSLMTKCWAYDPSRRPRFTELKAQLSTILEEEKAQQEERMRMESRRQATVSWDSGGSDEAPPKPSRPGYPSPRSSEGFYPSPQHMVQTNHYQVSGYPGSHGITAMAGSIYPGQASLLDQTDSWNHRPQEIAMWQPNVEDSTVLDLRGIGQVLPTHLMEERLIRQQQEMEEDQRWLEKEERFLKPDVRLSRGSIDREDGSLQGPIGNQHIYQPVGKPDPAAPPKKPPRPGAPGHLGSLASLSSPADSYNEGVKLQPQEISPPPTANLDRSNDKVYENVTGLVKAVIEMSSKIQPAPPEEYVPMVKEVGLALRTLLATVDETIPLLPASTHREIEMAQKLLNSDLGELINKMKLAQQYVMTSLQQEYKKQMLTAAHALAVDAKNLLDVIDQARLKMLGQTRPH
Serine/threonine-protein kinase Nek4 (Homo sapiens), P51957 [P225A], sequence (P51957 whole entry P225A): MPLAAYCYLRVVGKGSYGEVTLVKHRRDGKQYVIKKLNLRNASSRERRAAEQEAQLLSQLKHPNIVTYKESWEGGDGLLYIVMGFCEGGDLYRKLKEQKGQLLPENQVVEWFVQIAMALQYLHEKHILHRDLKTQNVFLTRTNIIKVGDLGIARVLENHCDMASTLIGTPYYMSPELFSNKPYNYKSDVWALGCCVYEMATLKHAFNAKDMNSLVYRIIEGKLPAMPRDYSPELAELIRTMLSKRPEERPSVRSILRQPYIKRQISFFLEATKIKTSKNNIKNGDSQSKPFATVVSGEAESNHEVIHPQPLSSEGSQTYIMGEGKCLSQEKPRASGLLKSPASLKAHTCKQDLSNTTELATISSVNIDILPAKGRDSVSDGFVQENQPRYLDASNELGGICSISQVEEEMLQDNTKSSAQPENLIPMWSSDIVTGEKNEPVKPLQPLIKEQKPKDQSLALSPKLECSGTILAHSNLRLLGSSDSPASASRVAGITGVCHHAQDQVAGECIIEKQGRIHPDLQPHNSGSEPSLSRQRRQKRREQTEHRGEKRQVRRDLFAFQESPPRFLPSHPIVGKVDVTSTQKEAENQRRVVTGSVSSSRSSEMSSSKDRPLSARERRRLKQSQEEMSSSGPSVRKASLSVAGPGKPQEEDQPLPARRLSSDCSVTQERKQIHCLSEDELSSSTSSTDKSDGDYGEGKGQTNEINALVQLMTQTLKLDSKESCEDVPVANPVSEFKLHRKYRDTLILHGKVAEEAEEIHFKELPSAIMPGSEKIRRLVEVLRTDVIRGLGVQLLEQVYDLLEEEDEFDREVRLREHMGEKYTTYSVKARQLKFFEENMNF
Serine/threonine-protein kinase PAK 4 (Homo sapiens), sequence (O96013 whole entry, looked up): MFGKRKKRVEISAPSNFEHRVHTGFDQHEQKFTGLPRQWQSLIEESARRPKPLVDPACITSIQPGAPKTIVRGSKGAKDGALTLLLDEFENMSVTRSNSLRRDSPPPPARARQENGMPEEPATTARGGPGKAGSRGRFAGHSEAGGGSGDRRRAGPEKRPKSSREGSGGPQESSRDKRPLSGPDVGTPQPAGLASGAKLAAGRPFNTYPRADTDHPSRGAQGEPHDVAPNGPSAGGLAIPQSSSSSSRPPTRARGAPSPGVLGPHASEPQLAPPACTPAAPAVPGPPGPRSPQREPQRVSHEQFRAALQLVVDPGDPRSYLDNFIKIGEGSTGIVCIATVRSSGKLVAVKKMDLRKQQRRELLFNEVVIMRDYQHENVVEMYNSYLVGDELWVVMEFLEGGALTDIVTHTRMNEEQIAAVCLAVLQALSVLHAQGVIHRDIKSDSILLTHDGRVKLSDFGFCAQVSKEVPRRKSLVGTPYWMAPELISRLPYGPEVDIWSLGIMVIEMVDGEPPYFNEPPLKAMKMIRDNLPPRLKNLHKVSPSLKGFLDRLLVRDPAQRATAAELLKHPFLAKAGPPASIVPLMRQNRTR
Testis-specific serine/threonine-protein kinase 1 (Homo sapiens), sequence (Q9BXA7 whole entry): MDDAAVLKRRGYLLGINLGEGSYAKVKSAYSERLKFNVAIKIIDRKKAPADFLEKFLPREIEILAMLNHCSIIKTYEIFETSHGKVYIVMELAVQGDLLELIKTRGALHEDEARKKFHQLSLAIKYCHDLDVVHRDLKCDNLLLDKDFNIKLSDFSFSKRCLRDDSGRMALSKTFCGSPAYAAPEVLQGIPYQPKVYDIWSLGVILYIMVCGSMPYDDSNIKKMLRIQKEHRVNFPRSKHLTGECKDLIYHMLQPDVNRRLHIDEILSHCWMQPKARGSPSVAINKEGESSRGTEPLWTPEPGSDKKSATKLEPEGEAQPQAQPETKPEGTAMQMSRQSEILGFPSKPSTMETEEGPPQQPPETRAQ
Serine/threonine-protein kinase 33 (Homo sapiens), sequence (Q9BYT3 whole entry, looked up): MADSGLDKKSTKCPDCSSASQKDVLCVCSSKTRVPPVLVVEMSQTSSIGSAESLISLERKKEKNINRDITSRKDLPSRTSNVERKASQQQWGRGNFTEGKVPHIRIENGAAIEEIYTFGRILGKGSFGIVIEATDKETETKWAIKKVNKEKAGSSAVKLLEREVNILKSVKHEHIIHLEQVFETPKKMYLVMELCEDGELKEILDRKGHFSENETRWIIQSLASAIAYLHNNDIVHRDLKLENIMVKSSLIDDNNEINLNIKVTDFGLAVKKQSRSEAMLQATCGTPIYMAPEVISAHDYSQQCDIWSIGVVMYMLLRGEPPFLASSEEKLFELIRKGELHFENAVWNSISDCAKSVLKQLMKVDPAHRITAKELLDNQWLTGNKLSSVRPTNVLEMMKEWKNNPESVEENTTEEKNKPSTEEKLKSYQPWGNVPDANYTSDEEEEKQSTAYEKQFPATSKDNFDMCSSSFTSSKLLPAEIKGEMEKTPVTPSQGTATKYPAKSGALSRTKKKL
Dual specificity mitogen-activated protein kinase kinase 4 (Mus musculus), sequence (P47809 whole entry): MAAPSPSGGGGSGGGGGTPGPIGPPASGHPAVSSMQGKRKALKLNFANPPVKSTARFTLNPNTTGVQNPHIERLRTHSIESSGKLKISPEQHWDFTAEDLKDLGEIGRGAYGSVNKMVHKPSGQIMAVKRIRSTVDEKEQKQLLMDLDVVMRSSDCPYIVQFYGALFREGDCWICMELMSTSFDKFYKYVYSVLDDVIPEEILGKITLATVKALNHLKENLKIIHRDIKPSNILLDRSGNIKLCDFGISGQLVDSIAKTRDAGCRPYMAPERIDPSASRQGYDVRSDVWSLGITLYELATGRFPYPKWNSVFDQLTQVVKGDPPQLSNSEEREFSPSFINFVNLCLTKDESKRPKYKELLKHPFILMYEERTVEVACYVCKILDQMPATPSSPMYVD
TGF-beta receptor type-2 (Homo sapiens), sequence (P37173 whole entry, the tested form may be a part): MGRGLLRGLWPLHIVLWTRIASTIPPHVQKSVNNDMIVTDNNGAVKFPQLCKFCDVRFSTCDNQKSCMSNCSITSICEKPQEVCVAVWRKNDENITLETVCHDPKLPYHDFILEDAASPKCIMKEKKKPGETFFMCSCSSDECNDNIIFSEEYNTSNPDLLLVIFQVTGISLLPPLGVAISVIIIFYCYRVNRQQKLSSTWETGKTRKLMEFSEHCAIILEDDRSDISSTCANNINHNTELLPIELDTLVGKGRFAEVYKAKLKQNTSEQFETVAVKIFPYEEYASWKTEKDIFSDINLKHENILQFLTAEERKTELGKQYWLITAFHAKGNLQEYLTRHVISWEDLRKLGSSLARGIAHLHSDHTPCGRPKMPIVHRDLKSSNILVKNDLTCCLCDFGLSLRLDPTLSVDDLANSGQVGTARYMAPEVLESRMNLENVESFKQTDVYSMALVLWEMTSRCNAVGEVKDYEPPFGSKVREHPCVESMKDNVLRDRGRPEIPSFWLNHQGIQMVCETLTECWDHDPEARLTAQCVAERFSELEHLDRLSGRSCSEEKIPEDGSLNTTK

Turning to `C[C@@H](c1ccccc1)n1nnc2cnc3ccc(-c4cnc5[nH]ccc5c4)cc3c21`, the Activity was 78% in experiment [1]; -1% in experiment [2]; 63% in [3]; 72% in [4]; 40% in [5]; 81% in [6]. Also, the Activity worked out at 82% in [7]; 20% in experiment [8]; 99% in experiment [9]; 88% in experiment [10]; 57% in experiment [11]; 62% in experiment [12]. Besides, the Activity in [13] was determined as 91%; in experiment [14] it was 87%; in experiment [15], 16%; in [16], 5%; in experiment [17], 74%; in experiment [18], 0%. Further, the Activity in [19] was -1%; in [21], 129%. Besides, the Kd in experiment [20] was greater than 10 µM.
